Experimental data from different studies.
Protocols differ between the studies behind these lines.
Organism: Acinetobacter baumannii
Effect on: microbial growth

| Compound | assay | test system | conditions | MIC |
| --- | --- | --- | --- | --- |
| CCCCCCC/C=C/C(=O)N1C(=O)/C(=C(/C)O)C(=O)C1Cc1ccc(O)cc1 (stereo not drawn) |  | ATCC19606 |  | > 200 µg/mL |
| CN[C@H](CC(C)C)C(=O)N[C@H]1C(=O)N[C@@H](CC(N)=O)C(=O)N[C@H]2C(=O)N[C@H]3C(=O)N[C@H](C(=O)N[C@H](C(=O)O)c4cc(O)cc(O)c4-c4cc3ccc4O)[C@H](O)c3ccc(c(Cl)c3)Oc3cc2cc(c3O[C@@H]2O[C@H](CO)[C@@H](O)[C@H](O)[C@H]2O[C@H]2C[C@](C)(N)[C@H](O)[C@H](C)O2)Oc2ccc(cc2Cl)[C@H]1O | broth dilution | ATCC19606 | 18 h | > 32 µg/mL |
| CNc1cccc2c(O)c3c(cc12)C[C@H]1C[C@H]2[C@H](N(C)C)C(O)=C(C(N)=O)C(=O)[C@@]2(O)C(O)=C1C3=O | broth dilution | ATCC19606 |  | > 32 µg/mL |
| NC1CCc2c1[nH]c1ccc(Cl)c(Cl)c21 (stereo not drawn) | broth dilution | ATCC19606 |  | 8 µg/mL |
| CNC(=O)c1cc(Oc2ccc(NC(=O)Nc3ccc(Cl)c(C(F)(F)F)c3)cc2)ccn1 |  | DSM30007 |  | > 100 µM |
| O=[N+]([O-])c1ccc(O)c2ncccc12 | broth dilution | ATCC19606 |  | 8 µg/mL |
| Cc1nc(Cl)c2c(c1O)C(=O)C1=C(O)[C@]3(O)C(=O)C(C(N)=O)=C(O)[C@@H](N(C)C)[C@@H]3C[C@@H]1C2.Cl | broth dilution | ATCC19606 |  | 4 µg/mL |
| O=C(O)c1ccc(-n2cc(/C=N/Nc3ccc(Br)cc3)c(-c3cccc(F)c3)n2)cc1 |  | ATCCBAA1605 |  | 6.25 µg/mL |
| O=C(Nc1ccc(F)c(Cl)c1)c1cc(Cl)ccc1O | broth dilution | BAA1605 |  | > 64 µg/mL |
| CCCNc1nc(N(C)C)c2c(c1O)C(=O)C1=C(O)[C@]3(O)C(=O)C(C(N)=O)=C(O)[C@@H](N(C)C)[C@@H]3C[C@@H]1C2.Cl.Cl | broth dilution | ATCC19606 |  | > 32 µg/mL |
| CN(C)c1ccc(-c2ccc3cc4c(c(O)c3c2)C(=O)C2=C(O)[C@]3(O)C(=O)C(C(N)=O)=C(O)[C@@H](N(C)C)[C@@H]3C[C@@H]2C4)cc1 | broth dilution | ATCC19606 |  | 32 µg/mL |
| CCCCC(=O)N1C(=O)/C(=C(/C)O)C(=O)C1CC(C)C (stereo not drawn) |  | ATCC19606 |  | > 200 µg/mL |
| CC1(C)S[C@@H]2[C@H](NC(=O)C(C(=O)O)c3ccccc3)C(=O)N2[C@H]1C(=O)O (stereo partly drawn) | broth dilution |  |  | 44.3 µM |
| N=C(N)c1ccc(OCc2ccc(Br)cc2COc2ccc(C(=N)N)cc2)cc1 | broth dilution | ATCC17978 |  | > 200 µg/mL |
| CN[C@@H]1[C@@H](O)[C@@H](O[C@@H]2[C@@H](O)[C@H](O[C@H]3OC(CNCCO)=CC[C@H]3N)[C@@H](N)C[C@H]2NC(=O)[C@@H](O)CCN)OC[C@]1(C)O |  |  |  | 2 µg/mL |
| O=C(CCc1ccc(O)c(O)c1)NCCCCCCCC[P+](c1ccccc1)(c1ccccc1)c1ccccc1.[Br-] | broth dilution | ATCC19606 | 18 h | > 32 µg/mL |
| N=C(N)c1ccc(OCc2cc(COc3ccc(C(=N)N)cc3)cc(-c3ccccc3)c2)cc1 | broth dilution | ATCC17978 |  | > 200 µg/mL |
| CC(C)Oc1c(NC(=O)c2ccc(NC(=O)[C@H](CC(N)=O)NC(=O)c3ccc(NC(=O)c4ccc(C#N)s4)cc3)cc2)ccc(C(=O)Nc2ccc(C(=O)O)cc2)c1O |  | DSM30008 |  | 0.125 µg/mL |
| NC1CCCCc2c1[nH]c1ccc(Cl)c(Cl)c21 (stereo not drawn) | broth dilution | ATCC19606 |  | 16 µg/mL |
| COc1c2c(c(O)c3cc(F)ccc13)C(=O)C1=C(O)[C@]3(O)C(=O)C(C(N)=O)=C(O)[C@@H](N(C)C)[C@@H]3C[C@@H]1C2 | broth dilution | ATCC19606 |  | 2 µg/mL |

| Compound | assay | test system | conditions | MIC |
| --- | --- | --- | --- | --- |
| CN(C)c1nc(NC(=O)CNC(C)(C)C)c(O)c2c1C[C@H]1C[C@H]3[C@H](N(C)C)C(O)=C(C(N)=O)C(=O)[C@@]3(O)C(O)=C1C2=O.Cl | broth dilution | ATCC19606 |  | > 32 µg/mL |
| O=C(O)c1ccc(-n2cc(/C=N/Nc3ccc(Cl)cc3)c(-c3ccc4ccccc4c3)n2)cc1 |  | ATCCBAA1605 |  | 12.5 µg/mL |
| C[C@@H](O)[C@H]1C(=O)N2C(C(=O)O)=C(SCCN=CN)C[C@H]12 | broth dilution | KCCM40203 | 16 h | 1 µM |
| CN(C)[C@@H]1C(O)=C(C(N)=O)C(=O)[C@@]2(O)C(O)=C3C(=O)c4c(O)cncc4C[C@H]3C[C@@H]12.Cl.Cl | broth dilution | ATCC19606 |  | 2 µg/mL |
| CC(C)(O/N=C(\C(=O)N[C@@H]1C(=O)N2C(C(=O)[O-])=C(C[n+]3ccccc3)CS[C@H]12)c1csc(N)n1)C(=O)O | broth dilution | ATCC19606 |  | 4 µg/mL |
| N=C(N)c1ccc(OCc2ccc(-c3ccccc3)cc2COc2ccc(C(=N)N)cc2)cc1 | broth dilution | ATCC17978 |  | > 200 µg/mL |
| O=C(Cc1ccc(O)c(O)c1)NCCCCCCCC[P+](c1ccccc1)(c1ccccc1)c1ccccc1.[Br-] | broth dilution | ATCC19606 | 18 h | > 32 µg/mL |
| CC(C)CNc1nc(Cl)c2c(c1O)C(=O)C1=C(O)[C@]3(O)C(=O)C(C(N)=O)=C(O)[C@@H](N(C)C)[C@@H]3C[C@@H]1C2.Cl.Cl.Cl | broth dilution | ATCC19606 |  | 2 µg/mL |
| CCCCCCC/C=C/C(=O)N1C(=O)/C(=C(/C)O)C(=O)C1CO (stereo not drawn) |  | ATCC19606 |  | > 200 µg/mL |
| NC[C@H]1O[C@H](O[C@H]2[C@H](O)[C@@H](O[C@H]3O[C@H](CO)[C@@H](O)[C@H](N)[C@H]3O)[C@H](N)C[C@@H]2N)[C@H](N)C[C@@H]1O |  |  |  | 1 µg/mL |
| NC[C@H]1O[C@H](O[C@H]2[C@H](O)[C@@H](O[C@H]3O[C@H](CO)[C@@H](O)[C@H](N)[C@H]3O)[C@H](N)C[C@@H]2N)[C@H](N)C[C@@H]1O | broth dilution |  |  | 2.6 µM |
| C/C(O)=C1\C(=O)C(CC(C)C)N(C(=O)C=Cc2ccccc2)C1=O (stereo not drawn) |  | ATCC19606 |  | > 200 µg/mL |
| O=C(CCCCCC[P+](c1ccccc1)(c1ccccc1)c1ccccc1)Nc1cc(O)c(O)c(O)c1.[Br-] | broth dilution | ATCC19606 | 18 h | > 32 µg/mL |
| O=C(O)c1ccc(-n2cc(/C=N/Nc3ccc(F)cc3)c(-c3ccc(F)cc3)n2)cc1 |  | ATCCBAA1605 |  | 25 µg/mL |
| CN[C@H](CC(C)C)C(=O)N[C@H]1C(=O)N[C@@H](CC(N)=O)C(=O)N[C@H]2C(=O)N[C@H]3C(=O)N[C@H](C(=O)N[C@H](C(=O)O)c4cc(O)cc(O)c4-c4cc3ccc4O)[C@H](O)c3ccc(c(Cl)c3)Oc3cc2cc(c3O[C@@H]2O[C@H](CO)[C@@H](O)[C@H](O)[C@H]2O[C@H]2C[C@](C)(N)[C@H](O)[C@H](C)O2)Oc2ccc(cc2Cl)[C@H]1O | broth dilution | BAA747 |  | > 128 µM |
| O=C(O)c1ccc(-n2cc(/C=N/Nc3ccc(F)c(Cl)c3)c(-c3ccc4ccccc4c3)n2)cc1 |  | ATCCBAA1605 |  | 25 µg/mL |
| CC(C)CCNc1nc(Cl)c2c(c1O)C(=O)C1=C(O)[C@]3(O)C(=O)C(C(N)=O)=C(O)[C@@H](N(C)C)[C@@H]3C[C@@H]1C2.Cl.Cl.Cl | broth dilution | ATCC19606 |  | 4 µg/mL |
| CCCCCCC/C=C/C(=O)N1CC(=O)/C(=C(\C)O)C1=O |  | ATCC19606 |  | 100 µg/mL |
| O=C(N[C@H](CO)[C@H](O)c1ccc([N+](=O)[O-])cc1)C(Cl)Cl |  | ATCC19606 |  | 250 µg/mL |
